For two molecules, IC50 and Activity results are on record in ChEMBL document CHEMBL1150122, “A new cytotoxic epothilone from modified polyketide synthases heterologously expressed in Myxococcus xanthus” (J Nat Prod, 2002).

Experiment [1] concerns HL-60. The experiment can be described thus: Cytotoxicity against mitoxantrone-resistant human HL60 cells after 3 days by SRB assay. The experiment is classed as functional, cell-based. The note with it: HL-60, 72 h. In outline:
(§1)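 Cells kept in RPMI 1640 with 10% FBS and 2 mM L-glutamine, 37 °C, 5% CO2. Trypsinized cells seeded at 5000–7500 per well; compound added 20 h later across 0.001–1000 nM in growth medium. After 3 days, fixed with 10% TCA (4 °C, 1 h), stained 0.2% SRB/1% acetic acid 20 min, dye extracted with 10 mM Tris base, absorbance read at 515 nm.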
A general note: Sulforhodamine B stains cellular protein and so reports cell mass.

Experiment [2] has as its system SF-268. The experiment can be described thus: Cytotoxicity against human SF268 cells after 3 days by SRB assay. The experiment is classed as functional, cell-based. The note with it: SF-268, 72 h. In outline: as §1
In experiment [3] the test system is MCF7. The experiment can be described thus: Cytotoxicity against human MCF7 cells after 3 days by SRB assay. The conditions noted are these: MCF7, 72 h. The experiment is classed as functional, cell-based. In outline:
as §1

For experiment [4], the system named is HL-60. The experiment can be described thus: Cytotoxicity against human HL60 cells after 3 days by SRB assay. The note with it: HL-60, 72 h. The experiment is classed as functional, cell-based. Put shortly: as §1
In experiment [5] the test system is NCI-H460. The experiment can be described thus: Cytotoxicity against human NCI-H460 cells after 3 days by SRB assay. The experiment is classed as functional, cell-based. The conditions noted are these: NCI-H460, 72 h. Put shortly:
as §1

Experiment [6] deals with CCRF-CEM. The experiment can be described thus: Cytotoxicity against human CCRF-CEM cells after 3 days by SRB assay. The experiment is classed as functional, cell-based. The note with it: 72 h. In outline: as §1
The test system of experiment [7] is CCRF-CEM. The experiment can be described thus: Cytotoxicity against camptothecin-resistant human CCRF-CEM cells after 3 days by SRB assay. The experiment is classed as functional, cell-based. The conditions noted are these: 72 h. Put shortly:
as §1

Experiment [8] concerns NCI/ADR-RES. The experiment can be described thus: Cytotoxicity against human NCI/ADR-RES cells after 3 days by SRB assay. The experiment is classed as functional, cell-based. The conditions noted are these: 72 h. In outline: as §1
Experiment [9] concerns the target Tubulin (Homo sapiens) (UniProt P68371+Q9H4B7+P0DPH7+P68366+Q13509+Q71U36+P04350+Q3ZCM7+P07437+P68363+Q9BQE3+Q6PEY2+Q13885+Q9BVA1+Q9BUF5). The experiment can be described thus: […] in human MCF7 cells at 1 uM after 2 hrs by SDS-PAGE. The experiment is classed as cell-based. In outline: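 Confluent MCF-7 cells in 35 mm dishes treated with 1 μM compound for 0, 1 and 2 h at 37 °C. Lysates spun 18000g, 12 min, to separate soluble tubulin (supernatant) from polymerized tubulin (pellet).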

The IC50 is the point on the concentration scale where inhibition reaches its midpoint. Read a low IC50 as higher potency.

The source made the active and inactive calls. The rule behind the calls is not given here.

In the case of `CC1=C/C[C@@H](/C(C)=C/c2csc(C)n2)OC(=O)C[C@H](O)C(C)(C)C(=O)[C@H](C)[C@@H](O)[C@@H](C)C\C=C\1`, the IC50 in experiment [1] came out at 18 nM; in [2], 40 nM; in experiment [3], 28 nM; in experiment [4], 25 nM; in experiment [5] it was 34 nM; in [6], 23 nM. Besides, the IC50 in [7] worked out at 11 nM; in [8] it was 35 nM. The result in [9] was Active.

`C/C1=C/C[C@@H](/C(C)=C/c2csc(C)n2)OC(=O)C[C@H](O)C(C)(C)C(=O)[C@H](C)[C@@H](O)[C@@H](C)CCC1` [EPOTHILONE D]: the IC50 in [1] amounted to 10 nM; in experiment [2] it was 14 nM; in [3], 8 nM; in experiment [4] it was 8 nM; in experiment [5] it was 8 nM; in [6], 22 nM. Moreover, the IC50 was determined as 15 nM in [7] and 30 nM in [8].
